# Compound activity from PubChem BioAssay.
# Sampled rows, rich in hits. Any-hit rate of the full collection: about 3.9%.
# core dimer inh = blocks dimerization of HCV core protein | actives 0.33% (n = 300,000) | AID 1899 | TR-FRET GST/Flag-core106 dimerization, 1536-well | inhibition, % at 5 µM;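 active = inhibition above the mean of all tested compounds plus 3 SD, set per screening campaign, cut at about 45% in these data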
#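 System: GST/Flag-tagged HCV core106 proteins. Incubation: compound-protein-antibody incubation 4 h at 22.5 °C. Technique: HTRF with 340 nm excitation, 617/671 nm emission. Medium: KF-containing HEPES buffer, pH 7.45, DTT, CHAPS, BSA. Read-out: inhibition (%) from 671 over 617 nm ratio. Also added: Eu(K)-anti-GST 90 ng/mL plus XL665-anti-Flag 1 µg/mL.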
# DNA FID counter = fluorescent intercalator displacement, NS3 helicase counter-screen; AID 1845; actives 0.17% (n = 290,000); inhibition, % at 7.9 µM; DNA fluorescent intercalator displacement, fluorescence; in the data active = inhibition above about 37%;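 note: 0% = vehicle and 100% = reference compound; higher means more ethidium bromide displaced from hairpin DNA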
# HSP90 inh = blocks HSP90-mediated luciferase refolding in reticulocyte lysate; inhibition, % at 5.6 µM; Rabbit reticulocyte lysate, luciferase refolding luminescence, 3 h; actives 0.91% (n = 290,000); AID 1789;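 active = inhibition above the screen-wide mean plus 3 SD, computed separately per campaign, cut at about 16% in these data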;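 note: 0% = DMSO wells and 100% = 60 µM geldanamycin wells; inhibitors lower the luminescence because luciferase stays unfolded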
# HSF-1 act = increases HSF-1 driven luciferase reporter signal; NIH3T3-HGL HSF-1 luciferase reporter, MG132, 8 h; 100% = twice DMSO control signal; activation, % at 9 µM; actives 1.7% (n = 300,000); AID 504408;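 active = mean replicate activation of at least 50% with a set share of replicates each reaching 50%; inconclusive = only one of those two conditions met; inactive = mean below 50% and too few replicates reaching it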;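 note: 0% = median of the neutral control wells and 100% = twice that signal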
# NS3 helicase inh = inhibitors of Hepatitis C virus NS3 helicase; NS3 helicase DNA unwinding, Cy5 molecular beacon fluorescence; inhibition, % at 10.9 µM; actives 0.56% (n = 290,000);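 active = inhibition above the mean of all tested compounds plus 3 SD, set per campaign, cut at about 35% in these data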;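 note: 0% = DMSO wells and 100% = thioflavine S control wells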
#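 Control set: DMSO versus 110 µM thioflavine S; Material: NS3 helicase fragment of HCV; Measured by: Cy5 fluorescence at 0 and 60 min, beacon hairpin quenching; Read-out basis: percent inhibition from t60/t0 fluorescence ratio; Times: reaction time 60 min, 25 °C; Repeats: single replicate; Compound dosing: single dose, 10.9 µM nominal final, DMSO 0.8% final.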
# HSF1 inh = HSF1 inhibition; NIH3T3-HGL HSE-luciferase, MG132-induced, luminescence 8 h; stronger effect = lower value; activity change, negative = inhibition, % at 7.5 µM (by protocol); actives 0.77% (n = 300,000);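 active = more than half of replicate wells show activity change below -50%, luminescence cut by over half; inconclusive = some wells, but at most half, below -50%; inactive = no replicate well below -50%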;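 note: luciferase reports HSF-1 transcriptional activity via heat shock element; 0% = median of DMSO wells and -100% = zero luminescence signal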
# HSP90 confirm = HSP90 inhibition, confirmation assay. shares compounds with HSP90 inh. inhibition, % at 5.9 µM. actives 64% (n = 2,300). AID 1846. rabbit reticulocyte lysate, luciferase refolding luminescence, 3 h; in the data active = inhibition above about 18%;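 note: 0% = vehicle wells and 100% = reference inhibitor wells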
# luciferase ctr = firefly luciferase inhibition, HSP90 counter-screen; shares compounds with HSP90 inh; purified native firefly luciferase, luminescence; inhibition, % at 5.9 µM; actives 48% (n = 2,300); AID 1847;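 active = inhibition above the mean inhibition of all tested sample wells plus 3 SD, cut at about 10% in these data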;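 note: 0% = DMSO with luciferase and 100% = wells lacking luciferase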
# Target sequence (P08659 whole entry, looked up): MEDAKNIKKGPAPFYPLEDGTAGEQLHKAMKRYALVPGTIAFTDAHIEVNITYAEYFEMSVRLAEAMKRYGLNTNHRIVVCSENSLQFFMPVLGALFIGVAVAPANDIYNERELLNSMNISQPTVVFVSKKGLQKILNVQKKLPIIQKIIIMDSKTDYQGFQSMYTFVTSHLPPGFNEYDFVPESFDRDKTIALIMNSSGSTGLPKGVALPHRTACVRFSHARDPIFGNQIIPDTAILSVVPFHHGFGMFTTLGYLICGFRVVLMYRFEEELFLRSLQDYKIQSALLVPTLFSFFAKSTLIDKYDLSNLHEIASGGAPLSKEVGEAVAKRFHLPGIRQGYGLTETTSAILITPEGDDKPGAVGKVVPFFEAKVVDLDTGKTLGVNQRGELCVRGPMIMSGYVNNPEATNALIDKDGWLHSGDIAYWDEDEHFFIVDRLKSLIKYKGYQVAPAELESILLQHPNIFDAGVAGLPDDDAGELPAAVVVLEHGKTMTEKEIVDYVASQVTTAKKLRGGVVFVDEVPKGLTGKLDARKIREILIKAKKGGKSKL
# Numbers without * were called inactive; u = inconclusive; x = no result shown.
SMILES,core dimer inh,DNA FID counter,HSP90 inh,HSF-1 act,NS3 helicase inh,HSF1 inh,HSP90 confirm,luciferase ctr
CS(=O)(=O)c1nc(-c2ccc(Br)cc2)cc(-c2ccccc2)c1C#N,34,-4,-4,8,1,1,x,x
N#Cc1cc2cc3c(cc2nc1SCC(=O)N1CCOCC1)OCCO3,-5,-16,21*,-44,14,u,17*,-3
O=C(NCc1ccco1)c1cc(-c2cccs2)nc2ccccc12,-6,-4,2,8,8,5,x,x
CCOc1ccc(Nc2nc(-c3sc(N)nc3C)cs2)cc1,4,-4,20*,-8,-3,-3,1,-21
COc1cccc(C2/C(=C(/O)c3ccc4c(c3)CC(C)O4)C(=O)C(=O)N2CCCn2ccnc2)c1 (stereo unspecified),-14,-20,8,11,-5,3,x,x
Cc1nc(N)sc1-c1csc(Nc2cccc(O)c2)n1,-25,2,31*,-47,4,-41,-4,-21
CC(C)CC(=O)N1CCN(Cc2ccc(Br)cc2)CC1,-67,-3,-7,2,12,-7,x,x
CCCc1nn(C)c(C(=O)Nc2cccc(C)c2)c1Cl,-1,-26,10,-44,7,-37,x,x
COc1ccc(N2C(=O)c3ccccc3NC23CCCC3)cc1,1,-3,19*,45,0,29,2,-6
CNC(=O)Cn1ncc2c(C)n(Cc3ccc(C)cc3)c(C)c2c1=O,2,-13,0,-5,-1,-6,x,x
CCN(C(=O)c1cc(S(=O)(=O)N2CCc3ccccc32)cn1C)c1ccccc1,19,-39,0,-18,6,-1,x,x
CSCCC(NC(=O)c1ccc(Cl)cc1Cl)C(=O)NCc1ccncc1 (stereo unspecified),-1,x,x,14,x,-2,x,x
O=C(NCc1ccco1)c1ccccc1Br,9,0,19*,-4,1,4,0,-6
CCOc1ccc(NC(=O)CSc2nnc(NC(=O)C3CC3)s2)cc1,-9,-10,3,7,-2,1,x,x
CC(=O)Nc1ccc(/C=C/C(=O)c2ccc3c(c2)OCCO3)cc1,9,-12,6,36,0,2,x,x
O=C(Nc1nnc(SCC(=O)N2CCCCC2)s1)c1ccc(F)cc1F,-4,-23,51*,27,1,6,0,-25
CCCc1nn(C)c(C(=O)Nc2cccc(Cl)c2)c1Cl,-4,-16,26*,x,30,x,35*,36*
COc1ccc(CCN(/C=C2\Sc3ccccc3C2=O)C(C)=O)cc1OC,1,1,25*,13,10,-3,1,-5
c1ccc2nc(-c3nc4ccccc4[nH]3)ccc2c1,2,-3,26*,41,-8,8,72*,62*
Cc1occc1C(=O)N/N=C/c1ccc(N(C)C)cc1,-23,-9,20*,u,0,37,60*,50*
COCC(C)NS(=O)(=O)c1ccccc1 (stereo unspecified),0,-6,3,3,2,-1,x,x
CCOC(=O)/C(=N\Nc1ncnc2ccccc12)c1ccc(OC)cc1,5,-23,18*,8,-27,7,23*,-28
O=C(O)c1ccc2c3n(nc2c1)-c1ccc(Cl)cc1CO3,3,-7,84*,16,6,36,75*,27*
Oc1ccc(-c2csc(-c3cccnc3)n2)cc1O,-6,-10,-7,42,-10,26,x,x
CCOC(=O)c1ccccc1NC(=S)N1CCN(C(=O)c2ccco2)CC1,2,-24,-1,6,-4,-5,x,x
SMILES,core dimer inh,DNA FID counter,HSP90 inh,HSF-1 act,NS3 helicase inh,HSF1 inh,HSP90 confirm,luciferase ctr
CC1(C(=O)O)C=CC2(CCCCC2)N1C(=O)c1ccccc1 (stereo unspecified),-9,-10,-1,-5,0,0,x,x
CCOc1ccc(NC(=O)CCC(=O)Nc2nnc(CC)s2)cc1,0,-4,1,6,-10,-3,x,x
O=C(Nc1ccc2[nH]ccc2c1)c1ccc(F)cc1,-1,9,53*,34,3,14,64*,46*
O=C(Nc1ccc([N+](=O)[O-])cn1)c1cccnc1,-5,6,-5,6,1,-5,x,x
C=CCN(CC=C)C(=S)Nc1ccc2nsnc2c1,-3,-7,31*,21,19,-4,-1,-13
Cc1ccc(/C=C/c2nc3ccccc3s2)s1,-8,-4,46*,-76,1,-75*,80*,74*
CCCCN(C(=O)C1CCCO1)c1c(N)n(CC(C)C)c(=O)[nH]c1=O (stereo unspecified),-4,x,x,-1,x,-2,x,x
CC(C)c1ccc(NC(=S)Nc2cccc3ccccc23)cc1,8,-4,21*,-72,-3,-68*,19*,-21
Cc1ccc2nc(Cl)c(/C=C/C(=O)c3ccco3)cc2c1,7,0,0,47,11,30,x,x
CCn1c(=O)c2cc(C(=O)N(C)c3ccc(OC)cc3OC)sc2c2ccccc21,9,-27,23*,3,-13,6,8,-2
Cc1cc2cc(CNC(=S)NC3CCCCC3)ccc2n1C,13,-6,20*,-3,-10,0,4,-2
CC(C)(C)c1ccc(C(=O)NC(=S)Nc2nc3c(s2)CCCC3)cc1,7,5,24*,-62,12,-59*,57*,38*
Cc1ccc(C(=O)Nc2cccc(C(=O)N/N=C/c3ccccc3F)c2)cc1,-12,-30,19*,-15,16,-12,-2,-15
CSCCNC(=O)c1ccc2nc(C3CCCCC3)oc2c1,-1,-29,-3,-9,14,5,x,x
Cc1cccc(N(CC(O)CN2CCCC2)S(=O)(=O)c2ccccc2)c1 (stereo unspecified),6,6,-3,-10,-24,-2,x,x
CC(C)Cn1c(N)c(C(=O)COC(=O)c2ccc([N+](=O)[O-])o2)c(=O)n(C)c1=O,-6,1,4,67*,-6,53,x,x
CN(C)c1ccc(C(=O)Nc2nc3c(s2)CCCC3)cc1,0,-7,27*,13,-8,-2,59*,58*
Nc1cccc(-c2nc3ccc(N)cc3s2)c1,0,3,20*,2,-7,-5,66*,53*
